# Measured values reported in ChEMBL document CHEMBL4627405, “A Venomics Approach Coupled to High-Throughput Toxin Production Strategies Identifies the First Venom-Derived Melanocortin Receptor Agonists” (J Med Chem, 2020).
# Activity calls are given as the source filed them. The calls are words filed in the database; no cut-off is given here. Positions of bridges follow the written chain, without caps; N, C: chain ends. Residues, ends and D or L forms follow the SMILES beside them.
# Key:
# [1] = target: T1, Melanocortin receptor 4 (Homo sapiens, UniProt P32245); assay: Displacement of [125I]-NDP-alpha-MSH from human MC4R expressed in CHO-K1 cell membranes incubated for 3 hrs by top-count beta counting relative to control; conditions: concentration not given here
# T1 sequence (P32245 whole entry): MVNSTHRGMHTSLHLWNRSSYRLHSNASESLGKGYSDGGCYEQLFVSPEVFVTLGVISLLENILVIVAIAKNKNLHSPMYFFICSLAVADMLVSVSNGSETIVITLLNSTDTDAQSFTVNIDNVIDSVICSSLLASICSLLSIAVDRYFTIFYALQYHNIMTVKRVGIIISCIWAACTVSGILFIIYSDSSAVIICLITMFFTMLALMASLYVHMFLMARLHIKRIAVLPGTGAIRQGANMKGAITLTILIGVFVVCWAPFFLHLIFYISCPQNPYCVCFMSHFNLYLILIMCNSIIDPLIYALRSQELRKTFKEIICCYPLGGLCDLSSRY
# Outline: (§1)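 Membranes were from CHO cells stably expressing hMC1R, hMC4R or hMC5R, or from HEK293 cells expressing hMC3R. Competition used 50 pM 125I-NDP-α-MSH with varied competitor, 3 h at room temperature, in 25 mM HEPES pH 7.4, 1 mM MgCl2, 1 mM CaCl2, 0.2 g/L BSA. Nonspecific binding was set with 1 µM NDP-α-MSH. Samples were filtered on PEI-treated GF/C and scintillation counted. At least three experiments in duplicate, mean ± SEM.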
# [2] = target: Potassium voltage-gated channel subfamily A member 6 (Homo sapiens) (UniProt P17658); assay: Inhibition of human Kv1.6 at 100 uM
# Outline: (§2)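 Potassium currents were recorded by two-electrode voltage clamp in oocytes 1–4 days after injecting 50 nl cRNA (1 ng/nl), at 18–22 °C. Bath was 96 mM NaCl, 2 mM KCl, 1.8 mM CaCl2, 2 mM MgCl2, 5 mM HEPES pH 7.4. Toxin was bath-applied at 100 µM. Currents were filtered at 0.5 kHz and sampled at 2 kHz.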
# [3] = target: G protein-activated inward rectifier potassium channel 1 (Homo sapiens) (UniProt P48549); assay: Inhibition of human GIRK1 at 100 uM
# Outline: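 Two-electrode voltage clamp of cRNA-injected oocytes at 18–22 °C, holding at −70 mV. Oocytes were superfused with high-K+ solution (96 mM KCl, 2 mM NaCl, 1 mM MgCl2, 1.8 mM CaCl2, 5 mM HEPES pH 7.5). Toxin was applied to the bath at 100 µM. Currents were filtered at 0.05 kHz and sampled at 0.1 kHz.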
# [4] = target: Voltage-gated inwardly rectifying potassium channel KCNH2 (Homo sapiens, UniProt Q12809); assay: Inhibition of human Kv11.1 at 100 uM; outline: as §2
# [5] = target: Potassium voltage-gated channel subfamily B member 1 (Homo sapiens) (UniProt Q14721); assay: Inhibition of human Kv2.1 at 100 uM; outline: as §2
# [6] = target: Potassium voltage-gated channel subfamily A member 1 (Homo sapiens) (UniProt Q09470); assay: Inhibition of human Kv1.1 at 100 uM; outline: as §2
# [7] = target: Voltage-gated potassium channel KCNC1 (Homo sapiens) (UniProt P48547); assay: Inhibition of human Kv3.1 at 100 uM; outline: as §2
# [8] = target: Sodium channel protein type 1 subunit alpha (Homo sapiens) (UniProt P35498); assay: Inhibition of human NaV1.1 at 100 uM
# Outline: (§3)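 Two-electrode voltage clamp of oocytes injected with 50 nl cRNA (1 ng/nl) and recorded 1–4 days later at 18–22 °C. Bath was 96 mM NaCl, 2 mM KCl, 1.8 mM CaCl2, 2 mM MgCl2, 5 mM HEPES pH 7.4. Toxin was applied to the bath at 100 µM. Currents were evoked by 100 ms depolarisation to the voltage of maximal sodium current, filtered at 2 kHz and sampled at 20 kHz.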
# [9] = target: Potassium voltage-gated channel subfamily A member 5 (Homo sapiens) (UniProt P22460); assay: Inhibition of human Kv1.5 at 100 uM; outline: as §2
# [10] = target: Sodium channel protein type 10 subunit alpha (Homo sapiens) (UniProt Q9Y5Y9); assay: Inhibition of human NaV1.8 at 100 uM
# Chain of Sodium channel protein type 10 subunit alpha (Homo sapiens) (Q9Y5Y9 whole entry, looked up): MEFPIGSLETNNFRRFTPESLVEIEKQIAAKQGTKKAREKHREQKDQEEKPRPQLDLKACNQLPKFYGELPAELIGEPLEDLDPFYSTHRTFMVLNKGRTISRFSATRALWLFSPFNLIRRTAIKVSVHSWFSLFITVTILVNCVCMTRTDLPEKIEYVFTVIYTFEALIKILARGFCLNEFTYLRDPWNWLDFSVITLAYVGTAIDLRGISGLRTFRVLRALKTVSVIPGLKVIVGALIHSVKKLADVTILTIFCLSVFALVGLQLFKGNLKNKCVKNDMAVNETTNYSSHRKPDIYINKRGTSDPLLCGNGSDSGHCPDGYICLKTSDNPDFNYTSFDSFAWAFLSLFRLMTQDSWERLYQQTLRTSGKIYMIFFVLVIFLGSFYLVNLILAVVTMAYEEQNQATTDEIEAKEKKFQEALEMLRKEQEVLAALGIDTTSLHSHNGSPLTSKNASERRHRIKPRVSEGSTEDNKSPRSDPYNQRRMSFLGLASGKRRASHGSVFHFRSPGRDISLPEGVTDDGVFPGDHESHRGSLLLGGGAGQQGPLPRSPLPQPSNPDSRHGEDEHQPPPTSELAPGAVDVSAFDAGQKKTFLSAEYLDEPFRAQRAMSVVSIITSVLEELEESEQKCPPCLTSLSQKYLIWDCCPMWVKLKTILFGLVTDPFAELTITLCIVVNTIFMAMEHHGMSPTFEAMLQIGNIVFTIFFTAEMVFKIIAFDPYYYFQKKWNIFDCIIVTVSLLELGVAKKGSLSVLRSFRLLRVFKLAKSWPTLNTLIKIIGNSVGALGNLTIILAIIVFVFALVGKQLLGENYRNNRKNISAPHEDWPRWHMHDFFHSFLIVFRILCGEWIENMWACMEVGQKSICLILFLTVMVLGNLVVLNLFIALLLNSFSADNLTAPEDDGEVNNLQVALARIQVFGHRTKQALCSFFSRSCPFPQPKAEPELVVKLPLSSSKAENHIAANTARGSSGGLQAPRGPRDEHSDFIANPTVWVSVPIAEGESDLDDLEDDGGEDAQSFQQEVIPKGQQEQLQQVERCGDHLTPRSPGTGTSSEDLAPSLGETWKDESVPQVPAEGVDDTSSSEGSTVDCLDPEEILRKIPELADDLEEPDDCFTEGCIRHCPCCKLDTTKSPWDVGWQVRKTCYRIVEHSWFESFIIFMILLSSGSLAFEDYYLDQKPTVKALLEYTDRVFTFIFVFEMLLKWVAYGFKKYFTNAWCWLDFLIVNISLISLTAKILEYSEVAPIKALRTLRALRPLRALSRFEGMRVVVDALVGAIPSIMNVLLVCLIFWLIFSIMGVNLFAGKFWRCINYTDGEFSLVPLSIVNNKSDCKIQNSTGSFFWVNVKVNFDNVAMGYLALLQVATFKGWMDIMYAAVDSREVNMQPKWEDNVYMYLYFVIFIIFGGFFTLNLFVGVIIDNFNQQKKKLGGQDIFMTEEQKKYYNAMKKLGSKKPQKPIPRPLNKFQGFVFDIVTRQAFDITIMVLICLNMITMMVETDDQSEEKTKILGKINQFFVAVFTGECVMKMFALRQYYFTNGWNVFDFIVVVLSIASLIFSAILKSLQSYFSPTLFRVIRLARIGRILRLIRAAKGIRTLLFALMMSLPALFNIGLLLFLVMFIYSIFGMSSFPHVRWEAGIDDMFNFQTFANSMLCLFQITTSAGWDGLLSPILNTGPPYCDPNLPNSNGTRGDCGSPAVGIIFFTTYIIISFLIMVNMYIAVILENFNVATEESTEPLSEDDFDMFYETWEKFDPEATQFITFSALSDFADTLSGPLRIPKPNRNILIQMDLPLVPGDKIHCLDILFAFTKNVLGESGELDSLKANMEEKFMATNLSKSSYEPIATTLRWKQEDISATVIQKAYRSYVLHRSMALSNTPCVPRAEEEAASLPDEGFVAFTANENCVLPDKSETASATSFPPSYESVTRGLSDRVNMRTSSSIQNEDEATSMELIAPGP
# [11] = target: T1, Melanocortin receptor 4; assay: Antagonist activity at human MC4R transiently expressed in HEK293 cells assessed as reduction in alpha-MSH-induced cAMP accumulation at 100 uM incubated for 3 hrs by luciferase reporter gene assay
# [12] = target: Sodium channel protein type 2 subunit alpha (Homo sapiens) (UniProt Q99250); assay: Inhibition of human NaV1.2 at 100 uM; outline: as §3
# [13] = target: Voltage-gated delayed rectifier potassium channel KCNH1 (Homo sapiens) (UniProt O95259); assay: Inhibition of human Kv10.1 at 100 uM; outline: as §2
# Chain of Voltage-gated delayed rectifier potassium channel KCNH1 (Homo sapiens) (O95259 whole entry): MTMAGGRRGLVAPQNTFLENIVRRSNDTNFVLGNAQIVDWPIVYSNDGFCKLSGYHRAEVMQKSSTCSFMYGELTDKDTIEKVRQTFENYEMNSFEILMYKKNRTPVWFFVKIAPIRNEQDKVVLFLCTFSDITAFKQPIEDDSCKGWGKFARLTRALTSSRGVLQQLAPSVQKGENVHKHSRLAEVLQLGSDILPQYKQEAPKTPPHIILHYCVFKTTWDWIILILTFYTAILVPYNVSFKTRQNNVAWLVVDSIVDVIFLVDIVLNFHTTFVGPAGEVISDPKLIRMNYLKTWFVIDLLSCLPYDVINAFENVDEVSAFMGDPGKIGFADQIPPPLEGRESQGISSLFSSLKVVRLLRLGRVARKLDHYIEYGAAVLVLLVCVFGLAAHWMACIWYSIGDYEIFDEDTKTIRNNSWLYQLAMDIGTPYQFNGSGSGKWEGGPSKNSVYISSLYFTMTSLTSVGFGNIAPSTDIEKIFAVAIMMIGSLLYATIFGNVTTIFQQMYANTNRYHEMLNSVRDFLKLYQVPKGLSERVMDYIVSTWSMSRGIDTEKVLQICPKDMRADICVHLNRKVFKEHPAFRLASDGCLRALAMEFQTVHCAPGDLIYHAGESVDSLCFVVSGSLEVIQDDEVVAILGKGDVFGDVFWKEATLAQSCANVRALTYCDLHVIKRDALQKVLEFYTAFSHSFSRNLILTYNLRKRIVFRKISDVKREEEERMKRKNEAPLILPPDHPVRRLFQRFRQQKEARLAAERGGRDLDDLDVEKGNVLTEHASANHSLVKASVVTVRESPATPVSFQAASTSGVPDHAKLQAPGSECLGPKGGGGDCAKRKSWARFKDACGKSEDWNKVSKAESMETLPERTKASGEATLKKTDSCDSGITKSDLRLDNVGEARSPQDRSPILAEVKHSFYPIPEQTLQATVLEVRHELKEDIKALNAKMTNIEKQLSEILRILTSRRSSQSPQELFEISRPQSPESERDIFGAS
# [14] = target: Potassium voltage-gated channel subfamily A member 3 (Homo sapiens) (UniProt P22001); assay: Inhibition of human Kv1.3 at 100 uM; outline: as §2
# Chain of Potassium voltage-gated channel subfamily A member 3 (Homo sapiens) (P22001 whole entry): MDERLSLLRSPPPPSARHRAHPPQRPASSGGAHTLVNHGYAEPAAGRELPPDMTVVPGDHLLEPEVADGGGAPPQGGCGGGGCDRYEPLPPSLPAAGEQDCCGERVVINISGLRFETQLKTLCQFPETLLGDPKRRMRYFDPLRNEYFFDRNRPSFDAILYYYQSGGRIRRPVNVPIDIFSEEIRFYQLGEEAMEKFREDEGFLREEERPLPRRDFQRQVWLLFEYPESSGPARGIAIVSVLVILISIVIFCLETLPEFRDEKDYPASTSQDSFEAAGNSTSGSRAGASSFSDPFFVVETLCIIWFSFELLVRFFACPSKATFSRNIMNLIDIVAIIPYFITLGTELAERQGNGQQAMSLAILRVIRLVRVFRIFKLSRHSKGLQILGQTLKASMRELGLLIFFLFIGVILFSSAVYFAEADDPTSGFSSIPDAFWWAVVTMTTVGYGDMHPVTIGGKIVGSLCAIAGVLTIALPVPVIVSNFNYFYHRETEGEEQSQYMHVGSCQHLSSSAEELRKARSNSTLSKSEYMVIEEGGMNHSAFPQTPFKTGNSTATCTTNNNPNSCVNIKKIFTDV
# [15] = system: HEK293; assay: Effect on cAMP production in HEK293 cells at 100 uM incubated for 3 hrs by luciferase reporter gene assay; type: functional, cell-based; conditions: Homo sapiens
# [16] = target: T2, Melanocyte-stimulating hormone receptor (Homo sapiens, UniProt Q01726); assay: Displacement of [125I]-NDP-alpha-MSH from human MC1R expressed in CHO-K1 cell membranes incubated for 3 hrs by top-count beta counting; outline: as §1
# [17] = target: Potassium voltage-gated channel subfamily KQT member 3 (Homo sapiens) (UniProt O43525); assay: Inhibition of human Kv7.3 at 100 uM; outline: as §2
# [18] = target: Acetylcholine receptor; alpha1/beta1/delta/gamma (Homo sapiens) (UniProt P02708+P07510+P11230+Q07001); assay: Inhibition of human nAChR alpha1(2)beta1gammadelta; type: protein-complex assay
# [19] = target: Melanocortin receptor 5 (Homo sapiens, UniProt P33032); assay: Displacement of [125I]-NDP-alpha-MSH from human MC5R expressed in CHO-K1 cell membranes incubated for 3 hrs by top-count beta counting; outline: as §1
# Chain of Melanocortin receptor 5 (P33032 whole entry): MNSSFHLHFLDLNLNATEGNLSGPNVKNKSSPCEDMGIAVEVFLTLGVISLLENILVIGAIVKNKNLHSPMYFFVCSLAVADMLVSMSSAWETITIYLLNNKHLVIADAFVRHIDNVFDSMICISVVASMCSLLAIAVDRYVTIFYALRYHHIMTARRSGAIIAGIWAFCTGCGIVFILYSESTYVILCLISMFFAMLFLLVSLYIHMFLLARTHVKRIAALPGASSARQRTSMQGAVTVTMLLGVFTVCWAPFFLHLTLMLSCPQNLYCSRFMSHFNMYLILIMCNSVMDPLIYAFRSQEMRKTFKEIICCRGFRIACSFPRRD
# [20] = target: Sodium channel protein type 3 subunit alpha (Homo sapiens) (UniProt Q9NY46); assay: Inhibition of human NaV1.3 at 100 uM; outline: as §3
# [21] = target: T2, Melanocyte-stimulating hormone receptor; assay: Agonist activity at N-terminal HA-tagged and C-terminal FLAG-tagged human MC1R expressed in HEK293 cells assessed as stimulation of cAMP accumulation at 100 uM incubated for 3 hrs by luciferase reporter gene assay; type: functional, cell-based
# Target sequence in this assay (Q01726 whole entry, looked up): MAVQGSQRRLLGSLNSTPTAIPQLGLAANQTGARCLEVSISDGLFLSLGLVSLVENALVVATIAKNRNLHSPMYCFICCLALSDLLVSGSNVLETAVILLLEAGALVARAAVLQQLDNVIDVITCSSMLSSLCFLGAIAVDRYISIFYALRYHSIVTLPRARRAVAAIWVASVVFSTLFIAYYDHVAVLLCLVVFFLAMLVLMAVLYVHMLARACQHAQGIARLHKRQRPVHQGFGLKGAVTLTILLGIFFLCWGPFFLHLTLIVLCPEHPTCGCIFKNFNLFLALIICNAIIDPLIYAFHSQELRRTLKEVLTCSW
# [22] = target: Sodium channel protein type 5 subunit alpha (Homo sapiens, UniProt Q14524); assay: Inhibition of human NaV1.5 at 100 uM; outline: as §3
# [23] = target: Sodium channel protein type 4 subunit alpha (Homo sapiens) (UniProt P35499); assay: Inhibition of human NaV1.4 at 100 uM; outline: as §3
# [24] = target: Melanocortin receptor 3 (Homo sapiens, UniProt P41968); assay: Displacement of [125I]-NDP-alpha-MSH from human MC3R expressed in HEK293 cell membranes incubated for 3 hrs by top-count beta counting
# [25] = target: Voltage-dependent T-type calcium channel subunit alpha-1I (Homo sapiens) (UniProt Q9P0X4); assay: Inhibition of human Cav3.3 at 100 uM
# Outline: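 Oocyte two-electrode voltage clamp at 18–22 °C, 1–4 days after cRNA injection (50 nl, 1 ng/nl). Toxin was bath-applied at 100 µM. Currents were carried by 10 mM Ba2+ and elicited by 200 ms depolarisations from −90 mV to between −50 and +30 mV, filtered at 0.5 kHz and sampled at 2 kHz.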
# [26] = target: A-type voltage-gated potassium channel KCND3 (Homo sapiens, UniProt Q9UK17); assay: Inhibition of human Kv4.3 at 100 uM; outline: as §2
# [27] = target: T1, Melanocortin receptor 4; assay: Agonist activity at human MC4R expressed in HEK293 cells assessed as stimulation of cAMP accumulation at 100 uM incubated for 3 hrs by luciferase reporter gene assay; type: functional, cell-based
# [28] = target: Potassium voltage-gated channel subfamily A member 4 (Homo sapiens) (UniProt P22459); assay: Inhibition of human Kv1.4 at 100 uM; outline: as §2
# [29] = target: Potassium voltage-gated channel subfamily A member 2 (Homo sapiens) (UniProt P16389); assay: Inhibition of human Kv1.2 at 100 uM; outline: as §2
# [30] = target: T1, Melanocortin receptor 4; assay: Displacement of [125I]-NDP-alpha-MSH from human MC4R expressed in CHO-K1 cell membranes incubated for 3 hrs by top-count beta counting; outline: as §1
# [31] = target: Sodium channel protein type 8 subunit alpha (Homo sapiens) (UniProt Q9UQD0); assay: Inhibition of human NaV1.6 at 100 uM; outline: as §3
# [32] = target: T2, Melanocyte-stimulating hormone receptor; assay: Activity at N-terminal HA-tagged and C-terminal FLAG-tagged human MC1R expressed in HEK293 cells assessed as potentiation of alpha-MSH-induced cAMP accumulation at 100 uM incubated for 3 hrs by luciferase reporter gene assay; type: functional, cell-based
# Target sequence in this assay (Q01726 whole entry, looked up): as above
# [33] = target: Potassium voltage-gated channel subfamily KQT member 1 (Homo sapiens, UniProt P51787); assay: Inhibition of human Kv7.1 at 100 uM; outline: as §2
# [34] = target: Neuronal acetylcholine receptor subunit alpha-7 (Homo sapiens) (UniProt P36544); assay: Inhibition of human nAChR alpha7
# Chain of Neuronal acetylcholine receptor subunit alpha-7 (Homo sapiens) (P36544 whole entry): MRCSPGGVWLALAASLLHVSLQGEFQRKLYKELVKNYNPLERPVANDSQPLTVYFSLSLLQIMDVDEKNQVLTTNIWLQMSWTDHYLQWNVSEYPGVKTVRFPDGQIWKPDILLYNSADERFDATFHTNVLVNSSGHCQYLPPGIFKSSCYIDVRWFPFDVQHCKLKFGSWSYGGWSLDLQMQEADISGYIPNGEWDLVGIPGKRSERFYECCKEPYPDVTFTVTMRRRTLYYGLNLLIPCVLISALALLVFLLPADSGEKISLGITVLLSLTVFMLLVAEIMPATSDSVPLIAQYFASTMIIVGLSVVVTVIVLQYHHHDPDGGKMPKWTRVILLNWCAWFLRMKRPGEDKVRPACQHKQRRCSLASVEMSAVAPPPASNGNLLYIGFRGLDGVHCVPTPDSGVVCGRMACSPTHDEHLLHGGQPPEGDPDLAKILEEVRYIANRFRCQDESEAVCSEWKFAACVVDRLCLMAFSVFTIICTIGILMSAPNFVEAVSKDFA
SMILES,inhibition [1] [%],inhibition [2],inhibition [3],inhibition (INH) [4],inhibition [5],inhibition [6],inhibition [7],inhibition [8],inhibition [9],inhibition [10],Activity [11],inhibition [12],inhibition [13],inhibition [14],Activity [15],Ki [16] [µM],inhibition [17],inhibition [18],Ki [19] [µM],inhibition [20],further results
"CC[C@H](C)[C@@H]1NC(=O)[C@H](C)NC(=O)[C@H](CCCCN)NC(=O)[C@H](CC(C)C)NC(=O)[C@@H]2CSSC[C@@H](C(=O)O)NC(=O)[C@H](CCCCN)NC(=O)[C@@H]3CSSC[C@H](NC(=O)[C@H](CCC(=O)O)NC(=O)[C@H](C(C)C)NC(=O)[C@H](CO)NC(=O)[C@H](C)NC(=O)[C@H](CO)NC(=O)[C@@H](NC(=O)[C@H](CCCNC(=N)N)NC(=O)[C@H](CCSC)NC(=O)[C@H](CC(=O)O)NC(=O)[C@H](CCSC)NC(=O)[C@@H](N)CCC(N)=O)CSSC[C@H](NC(=O)[C@H](CCCCN)NC(=O)CNC(=O)[C@H](Cc4ccccc4)NC(=O)[C@H]([C@@H](C)CC)NC(=O)[C@H](CO)NC(=O)CNC1=O)C(=O)N[C@@H](CCSC)C(=O)N[C@@H](CC(N)=O)C(=O)N[C@@H](CCCCN)C(=O)N[C@@H](CCCCN)C(=O)N3)C(=O)N[C@@H](CCCCN)C(=O)N[C@@H](CCC(N)=O)C(=O)N[C@@H](CCCCN)C(=O)N2 (H-QMDMRCSASVECKQKCLKAIGSIFGKCMNKKCKC-OH; disulfide 6-27, 12-32, 16-34)",86,inactive,inactive,Not Active,inactive,inactive,inactive,inactive,inactive,inactive,inactive,inactive,inactive,inactive,inactive,2.9,inactive,inactive,2.2,inactive,Activity [21]: Active; inhibition (INH) [22]: Not Active; inhibition [23]: inactive; Ki [24]: 3.9 µM; inhibition [25]: inactive; inhibition (INH) [26]: Not Active; Activity [27]: inactive; inhibition [28]: inactive; inhibition [29]: inactive; Ki [30]: 2.6 µM; inhibition [31]: inactive; Activity [32]: Active; inhibition (INH) [33]: Not Active; inhibition [34]: inactive
"CC[C@H](C)[C@@H]1NC(=O)[C@@H]2CCCN2C(=O)CNC(=O)[C@H](CO)NC(=O)[C@@H]2CSSC[C@@H]3NC(=O)[C@H]([C@@H](C)O)NC(=O)CNC(=O)[C@H](CSSC[C@H](NC(=O)[C@@H](N)CCCNC(=N)N)C(=O)N[C@@H](CC(C)C)C(=O)N[C@@H](Cc4cnc[nH]4)C(=O)N[C@@H](C)C(=O)NCC(=O)N[C@@H](C)C(=O)N[C@@H](C)C(=O)N2)NC(=O)[C@H](CSSC[C@@H](C(=O)N[C@H](C(=O)O)[C@@H](C)O)NC(=O)[C@H](CCCCN)NC(=O)[C@H](CCCNC(=N)N)NC(=O)[C@H](CCCNC(=N)N)NC(=O)[C@H](CO)NC3=O)NC(=O)[C@@H]2CCCN2C(=O)[C@H]([C@@H](C)CC)NC(=O)[C@H](CCCCN)NC(=O)[C@H](CCC(N)=O)NC1=O (H-RCLHAGAACSGPIQKIPCCGTCSRRKCT-OH; disulfide 2-19, 9-22, 18-27)",97,inactive,inactive,Not Active,inactive,inactive,inactive,inactive,inactive,inactive,inactive,inactive,inactive,inactive,inactive,1.8,inactive,inactive,10,inactive,Activity [21]: Active; inhibition (INH) [22]: Not Active; inhibition [23]: inactive; Ki [24]: 19.8 µM; inhibition [25]: inactive; inhibition (INH) [26]: Not Active; Activity [27]: inactive; inhibition [28]: inactive; inhibition [29]: inactive; Ki [30]: 7.1 µM; inhibition [31]: inactive; Activity [32]: Active; inhibition (INH) [33]: Not Active; inhibition [34]: inactive
